Key:
SW480 [1] = experiment: Percent inhibition of SW480 cell growth in G0-G1 phase at 0 nm concentration in FACS cell cycle after 16 hr of treatment; type: functional, Homo sapiens
In short: (§1)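 SW480 cells were exposed to compound for 4, 16 or 24 h. Cells were fixed in 70% ethanol, pelleted for 1 min at 3000g at 25 °C and washed once in PBS. They were then treated with ribonuclease for 15 min at 37 °C and stained with propidium iodide for 30 min at room temperature. Flow cytometry gave the % of cells in G0-G1, S, G2-M and subG0, and the G2/G1 ratio.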

SW480 [2] = experiment: Percent inhibition of SW480 cell growth in sub G0 phase at 270 nm concentration in FACS cell cycle after 24 h of treatment; type: functional, Homo sapiens; in short: as §1
SW480 [3] = experiment: Percent inhibition of SW480 cell growth in G2-M phase at 92 nm concentration in FACS cell cycle after 16 hr of treatment; type: functional, Homo sapiens; in short: as §1
SW480 [4] = experiment: Percent inhibition of SW480 cell growth in S phase at 92 nm concentration in FACS cell cycle after 4 hr of treatment; type: functional, Homo sapiens; in short: as §1
SW480 [5] = experiment: Percent inhibition of SW480 cell growth in G0-G1 phase at 92 nm concentration in FACS cell cycle after 4 hr of treatment; type: functional, Homo sapiens; in short: as §1
[6] = Inhibition ratio of G2 and G1 phase cellular fractions of SW480 cells treated with compound at 92 nM concentration at 4 h; type: functional; in short: as §1
SW480 [7] = experiment: Percent inhibition of SW480 cell growth in S phase at 270 nm concentration in FACS cell cycle after 4 hr of treatment; type: functional, Homo sapiens; in short: as §1
SW480 [8] = experiment: Percent inhibition of SW480 cell growth in G2-M phase at 92 nm concentration in FACS cell cycle after 4 hr of treatment; type: functional, Homo sapiens; in short: as §1
SW480 [9] = experiment: Percent inhibition of SW480 cell growth in G2-M phase at 270 nm concentration in FACS cell cycle after 24 h of treatment; type: functional, Homo sapiens; in short: as §1
SW480 [10] = experiment: Percent inhibition of SW480 cell growth in G2-M phase at 92 nm concentration in FACS cell cycle after 24 hr of treatment; type: functional, Homo sapiens; in short: as §1
SW480 [11] = experiment: Percent inhibition of SW480 cell growth in G2-M phase at 270 nm concentration in FACS cell cycle after 4 hr of treatment; type: functional, Homo sapiens; in short: as §1
SW480 [12] = experiment: In vitro inhibition of SW480 (human colon cancer) cell proliferation.; type: functional, cell-based
In short: (§2)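 MTT-based proliferation assay run on tumour cells. IC50 values were taken from a single experiment.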

SW480 [13] = experiment: Percent inhibition of SW480 cell growth in G0-G1 phase at 270 nm concentration in FACS cell cycle after 16 hr of treatment; type: functional, Homo sapiens; in short: as §1
SW480 [14] = experiment: Percent inhibition of SW480 cell growth in S phase at 270 nm concentration in FACS cell cycle after 16 hr of treatment; type: functional, Homo sapiens; in short: as §1
[15] = Inhibition ratio of G2 and G1 phase cellular fractions of SW480 cells treated with compound at 92 nM concentration at 24 h; type: functional; in short: as §1
SW480 [16] = experiment: Percent inhibition of SW480 cell growth in sub G0 phase at 92 nm concentration in FACS cell cycle after 16 h of treatment; type: functional, Homo sapiens; in short: as §1
SW480 [17] = experiment: Percent inhibition of SW480 cell growth in S phase at 92 nm concentration in FACS cell cycle after 24 hr of treatment; type: functional, Homo sapiens; in short: as §1
SW480 [18] = experiment: Percent inhibition of SW480 cell growth in S phase at 0 nm concentration in FACS cell cycle after 24 hr of treatment; type: functional, Homo sapiens; in short: as §1
SW480 [19] = experiment: Percent inhibition of SW480 cell growth in sub G0 phase at 0 nm concentration in FACS cell cycle after 16 hr of treatment; type: functional, Homo sapiens; in short: as §1
SW480 [20] = experiment: Percent inhibition of SW480 cell growth in G2-M phase at 0 nm concentration in FACS cell cycle after 16 hr of treatment; type: functional, Homo sapiens; in short: as §1
SW480 [21] = experiment: Percent inhibition of SW480 cell growth in sub G0 phase at 92 nm concentration in FACS cell cycle after 24 hr of treatment; type: functional, Homo sapiens; in short: as §1
[22] = Inhibition ratio of G2 and G1 phase cellular fractions of SW480 cells treated with compound at 92 nM concentration at 16 h; type: functional; in short: as §1
[23] = Inhibition ratio of G2 and G1 phase cellular fractions of SW480 cells treated with compound at 270 nM concentration at 4 h; type: functional; in short: as §1
SW480 [24] = experiment: Percent inhibition of SW480 cell growth in sub G0 phase at 92 nm concentration in FACS cell cycle after 4 hr of treatment; type: functional, Homo sapiens; in short: as §1
SW480 [25] = experiment: Percent inhibition of SW480 cell growth in sub G0 phase at 270 nm concentration in FACS cell cycle after 4 hr of treatment; type: functional, Homo sapiens; in short: as §1
SW480 [26] = experiment: Percent inhibition of SW480 cell growth in sub G0 phase at 270 nm concentration in FACS cell cycle after 16 hr of treatment; type: functional, Homo sapiens; in short: as §1
SW480 [27] = experiment: Percent inhibition of SW480 cell growth in G0-G1 phase at 0 nm concentration in FACS cell cycle after 4 hr of treatment; type: functional, Homo sapiens; in short: as §1
SW480 [28] = experiment: Percent inhibition of SW480 cell growth in G0-G1 phase at 0 nm concentration in FACS cell cycle after 24 hr of treatment; type: functional, Homo sapiens; in short: as §1
SW480 [29] = experiment: Percent inhibition of SW480 cell growth in S phase at 0 nm concentration in FACS cell cycle after 4 h of treatment; type: functional, Homo sapiens; in short: as §1
SW480 [30] = experiment: Percent inhibition of SW480 cell growth in G0-G1 phase at 92 nm concentration in FACS cell cycle after 16 hr of treatment; type: functional, Homo sapiens; in short: as §1
[31] = target: Cyclin-dependent kinase 2/cyclin E (Homo sapiens, UniProt P24941); experiment: In vitro inhibition of recombinant Cyclin Dependent Kinase-2/Cyclin E.; type: protein-complex assay
SW480 [32] = experiment: Percent inhibition of SW480 cell growth in S phase at 0 nm concentration in FACS cell cycle after 16 hr of treatment; type: functional, Homo sapiens; in short: as §1
[33] = Inhibition ratio of G2 and G1 phase cellular fractions of SW480 cells treated with compound at 270 nM concentration at 24 h; type: functional; in short: as §1
[34] = Inhibition ratio of G2 and G1 phase cellular fractions of SW480 cells treated with compound at 0 nM concentration at 4 h; type: functional; in short: as §1
[35] = Inhibition ratio of G2 and G1 phase cellular fractions of SW480 cells treated with compound at 0 nM concentration at 16 h; type: functional; in short: as §1
SW480 [36] = experiment: Percent inhibition of SW480 cell growth in G0-G1 phase at 270 nm concentration in FACS cell cycle after 24 hr of treatment; type: functional, Homo sapiens; in short: as §1
SW480 [37] = experiment: Percent inhibition of SW480 cell growth in sub G0 phase at 0 nm concentration in FACS cell cycle after 24 hr of treatment; type: functional, Homo sapiens; in short: as §1
SW480 [38] = experiment: Percent inhibition of SW480 cell growth in G2-M phase at 0 nm concentration in FACS cell cycle after 4 hr of treatment; type: functional, Homo sapiens; in short: as §1
SW480 [39] = experiment: Percent inhibition of SW480 cell growth in S phase at 270 nm concentration in FACS cell cycle after 24 hr of treatment; type: functional, Homo sapiens; in short: as §1
MDA-MB-435 = experiment: In vitro inhibition of MDA MB 435 (human breast cancer) cell proliferation.; type: functional, cell-based; in short: as §2
SW480 [40] = experiment: Percent inhibition of SW480 cell growth in S phase at 92 nm concentration in FACS cell cycle after 16 hr of treatment; type: functional, Homo sapiens; in short: as §1
[41] = Inhibition ratio of G2 and G1 phase cellular fractions of SW480 cells treated with compound at 270 nM concentration at 16 h; type: functional; in short: as §1
SW480 [42] = experiment: Percent inhibition of SW480 cell growth in G2-M phase at 270 nm concentration in FACS cell cycle after 16 hr of treatment; type: functional, Homo sapiens; in short: as §1
SW480 [43] = experiment: Percent inhibition of SW480 cell growth in sub G0 phase at 0 nm concentration in FACS cell cycle after 4 hr of treatment; type: functional, Homo sapiens; in short: as §1
SW480 [44] = experiment: Percent inhibition of SW480 cell growth in G0-G1 phase at 270 nm concentration in FACS cell cycle after 4 hr of treatment; type: functional, Homo sapiens; in short: as §1
[45] = Inhibition ratio of G2 and G1 phase cellular fractions of SW480 cells treated with compound at 0 nM concentration at 24 h; type: functional; in short: as §1
SW480 [46] = experiment: Percent inhibition of SW480 cell growth in G2-M phase at 0 nm concentration in FACS cell cycle after 24 hr of treatment; type: functional, Homo sapiens; in short: as §1
SW480 [47] = experiment: Percent inhibition of SW480 cell growth in G0-G1 phase at 92 nm concentration in FACS cell cycle after 24 hr of treatment; type: functional, Homo sapiens; in short: as §1

With COc1cc[nH]c1/C=C1\C(=O)Nc2ccc(F)c(C#CC3(O)CCNCC3)c21.Cl the G0/G1 (SW480 [1]) was 46.55%, the SubG0 (SW480 [2]) was 46.86% and the G2/M (SW480 [3]) was 15.72%. The S (SW480 [4]) was 29.14%, the G0/G1 (SW480 [5]) was 52.49% and the Ratio [6] was 1.95%. For the same molecule, the S (SW480 [7]) was 34.26%, the G2/M (SW480 [8]) was 18.36% and the G2/M (SW480 [9]) was 35.45%. The G2/M (SW480 [10]) was 15.16%, the G2/M (SW480 [11]) was 21.8% and the IC50 (SW480 [12]) was 92 nM. The G0/G1 (SW480 [13]) was 47.74%, the S (SW480 [14]) was 13.82% and the Ratio [15] was 1.96%. The SubG0 (SW480 [16]) was 13.52%, the S (SW480 [17]) was 30.15% and the S (SW480 [18]) was 32.7%. The SubG0 (SW480 [19]) was 11.29%, the G2/M (SW480 [20]) was 14.84% and the SubG0 (SW480 [21]) was 11.67%. The Ratio [22] was 1.96%, the Ratio [23] was 1.95% and the SubG0 (SW480 [24]) was 11.17%. The SubG0 (SW480 [25]) was 14.47%, the SubG0 (SW480 [26]) was 43.52% and the G0/G1 (SW480 [27]) was 49.25%. It also gave a G0/G1 (SW480 [28]) of 52.41%, an S (SW480 [29]) of 32.33% and a G0/G1 (SW480 [30]) of 55.84%. It also gave an IC50 [31] of 6 nM, an S (SW480 [32]) of 38.61% and a Ratio [33] of 1.94%. For the same molecule, the Ratio [34] was 1.94%, the Ratio [35] was 1.95% and the G0/G1 (SW480 [36]) was 50%. The SubG0 (SW480 [37]) was 11.85%, the G2/M (SW480 [38]) was 18.42% and the S (SW480 [39]) was 14.54%. It also gave an IC50 (MDA-MB-435) of 110 nM, an S (SW480 [40]) of 28.43% and a Ratio [41] of 1.94%. For the same molecule, the G2/M (SW480 [42]) was 38.44%, the SubG0 (SW480 [43]) was 13.29% and the G0/G1 (SW480 [44]) was 43.9%. For the same molecule, the Ratio [45] was 1.95%, the G2/M (SW480 [46]) was 14.89% and the G0/G1 (SW480 [47]) was 54.68%.

CN[C@@H](C#Cc1c(F)ccc2c1/C(=C/c1[nH]ccc1OC)C(=O)N2)CO showed an IC50 (SW480 [12]) of 80 nM, an IC50 [31] of 4 nM and an IC50 (MDA-MB-435) of 300 nM.

Work on CCN[C@H](C#Cc1c(F)ccc2c1/C(=C/c1[nH]ccc1OC)C(=O)N2)CO yielded an IC50 (SW480 [12]) of 566 nM, an IC50 [31] of 21 nM and an IC50 (MDA-MB-435) of 1160 nM.

In the case of COc1cc[nH]c1/C=C1/C(=O)Nc2ccc(F)cc21, the IC50 [31] is reported as 847 nM and the IC50 (MDA-MB-435) is reported as over 30000 nM.

With COc1cc[nH]c1/C=C1\C(=O)Nc2ccc(F)c(C#C[C@@H]3C[C@H](O)CN3)c21 the IC50 (SW480 [12]) was 90 nM, the IC50 [31] was 5 nM and the IC50 (MDA-MB-435) was 110 nM.

COc1cc[nH]c1/C=C1\C(=O)Nc2ccc(F)c(C#C[C@H](C)O)c21 showed an IC50 (SW480 [12]) of 400 nM, an IC50 [31] of 26 nM and an IC50 (MDA-MB-435) of 190 nM.
